Results on 17 compounds are retold here after ChEMBL document CHEMBL3585269, “Simple structural modifications confer cytotoxicity to allobetulin” (Bioorg Med Chem, 2015).

Where only a bound is given, the exact number is not on record here.

Common to all, as to format: functional, cell-based
In one assay the test system is 8505C. The experiment in a line: Cytotoxicity against human 8505C cells by SRB assay. The gist of the method:
(§1)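 Photometric sulforhodamine B (SRB) read-out after 96 h of compound treatment. EC50 values are averaged from three independent experiments, each run in triplicate, and reported with a 95% confidence interval. The assay has an upper cut-off.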

The test system of a further assay is MCF7. The experiment in a line: Cytotoxicity against human MCF7 cells by SRB assay. The procedure, abridged:
as §1

A further assay concerns A549. The assay is described as follows: Cytotoxicity against human A549 cells by SRB assay. The gist of the method: as §1
A short description of assay [1]: Cytotoxicity against human 518A2 cells by SRB assay. The procedure, abridged: as §1
A further assay relates to A2780. The assay is described as follows: Cytotoxicity against human A2780 cells by SRB assay. The gist of the method: as §1
The test system of another assay is HT-29. The assay is described as follows: Cytotoxicity against human HT-29 cells by SRB assay. The procedure, abridged:
as §1

The mark [2] stands for this setting: Homo sapiens, 8505C, read-out: EC50.
[3] abbreviates: Homo sapiens, MCF7, read-out: EC50.
Where [4] appears, read: Homo sapiens, A549, read-out: EC50.
The mark [5] stands for this setting: Homo sapiens, 518A2, read-out: EC50.
The mark [6] stands for this setting: Homo sapiens, A2780, read-out: EC50.
Setting [7] is: Homo sapiens, HT-29, read-out: EC50.

With `C=C(C)[C@@H]1CC[C@]2(C)[C@H](CC[C@@H]3[C@H]4[C@H]5OC[C@@]4(CCC5(C)C)CC[C@]32C)[C@@]1(C)CCC(=O)O`, the EC50 entry (with 8505C (8505c); in the assay with MCF7 (mcf7); in the assay with A549 (a549); in assay [1] (518a2); in the assay with A2780 (a2780); with HT-29 (ht-29)) was “ND(Insoluble)” each time.
Turning to `CC1(C)CC[C@]23CC[C@]4(C)[C@H](CC[C@@H]5[C@@]6(C)C=C(O)C(=O)C(C)(C)[C@@H]6CC[C@]54C)[C@H]2[C@H]1OC3`, the EC50 was over 30 µM in the assay with 8505C (setting [2]); over 30 µM in the assay with MCF7 (setting [3]); 23.3 µM in the assay on A549 (setting [4]); over 30 µM in assay [1] (setting [5]); over 30 µM in the assay on A2780 (setting [6]); over 30 µM with HT-29 (setting [7]).
Take `C=CCOC(=O)CC[C@]1(C)[C@H]2CC[C@@H]3[C@H]4[C@H]5OC[C@@]4(CCC5(C)C)CC[C@@]3(C)[C@]2(C)CC[C@H]1C(=C)C`: the EC50 (with 8505C (setting [2]); in the assay with MCF7 (setting [3]); in the assay on A549 (setting [4]); in assay [1] (setting [5]); with A2780 (setting [6]); in the assay on HT-29 (setting [7])) was over 30 µM each time.
In the case of `C=C(C)[C@@H]1CC[C@]2(C)[C@H](CC[C@@H]3[C@H]4[C@H]5OC[C@@]4(CCC5(C)C)CC[C@]32C)[C@@]1(C)CCC(=O)OCC`, the EC50 (with 8505C (setting [2]); with MCF7 (setting [3]); in the assay on A549 (setting [4]); in assay [1] (setting [5]); in the assay with A2780 (setting [6]); in the assay with HT-29 (setting [7])) was over 30 µM in each case.
With `CC1(C)CC[C@]23CC[C@]4(C)[C@H](CC[C@@H]5[C@@]6(C)CC/C(=N\O)C(C)(C)[C@@H]6CC[C@]54C)[C@H]2[C@H]1OC3`, the EC50 entry (in the assay on 8505C (8505c); in the assay with MCF7 (mcf7); with A549 (a549); in assay [1] (518a2); in the assay with A2780 (a2780); with HT-29 (ht-29)) was “ND(Insoluble)” each time.
Take `CC1(C)CC[C@]23CC[C@]4(C)[C@H](CC[C@@H]5[C@@](C)(CC(=O)OCc6ccccc6)[C@H](C(C)(C)C(=O)OCc6ccccc6)CC[C@]54C)[C@H]2[C@H]1OC3`: the half-maximal effective concentration (EC50) result (in the assay with 8505C (8505c); in the assay with MCF7 (mcf7); with A549 (a549); in assay [1] (518a2); with A2780 (a2780); in the assay on HT-29 (ht-29)) was “ND(Insoluble)” throughout.
Regarding `CCCOC(=O)C[C@]1(C)[C@H]2CC[C@@H]3[C@H]4[C@H]5OC[C@@]4(CCC5(C)C)CC[C@@]3(C)[C@]2(C)CC[C@H]1C(C)(C)C(=O)OCCC`, the EC50 in the assay on 8505C (setting [2]) is over 30 µM; with MCF7 (setting [3]), over 30 µM; in the assay with A549 (setting [4]) it was over 30 µM; in assay [1] (setting [5]) it was over 30 µM; in the assay on A2780 (setting [6]) it was 22.4 µM; in the assay with HT-29 (setting [7]) it was 27 µM.
For `C=C(C)[C@@H]1CC[C@]2(C)[C@H](CC[C@@H]3[C@H]4[C@H]5OC[C@@]4(CCC5(C)C)CC[C@]32C)[C@@]1(C)CCC(=O)OCc1ccccc1`, the EC50 entry (with 8505C (8505c); with MCF7 (mcf7); with A549 (a549); in assay [1] (518a2); in the assay on A2780 (a2780); in the assay with HT-29 (ht-29)) was “ND(Insoluble)” each time.
Regarding `CC1(C)CC[C@]23CC[C@]4(C)[C@H](CC[C@@H]5[C@@]6(C)CC[C@H](O)C(C)(C)[C@@H]6CC[C@]54C)[C@H]2[C@H]1OC3` [ALLOBETULIN], the EC50 (in the assay on 8505C (setting [2]); with MCF7 (setting [3]); with A549 (setting [4]); in assay [1] (setting [5]); in the assay with A2780 (setting [6]); in the assay on HT-29 (setting [7])) was over 30 µM each time.
Turning to `C#CCOC(=O)CC[C@]1(C)[C@H]2CC[C@@H]3[C@H]4[C@H]5OC[C@@]4(CCC5(C)C)CC[C@@]3(C)[C@]2(C)CC[C@H]1C(=C)C`, the half-maximal effective concentration (EC50) (in the assay with 8505C (setting [2]); with MCF7 (setting [3]); with A549 (setting [4]); in assay [1] (setting [5]); in the assay on A2780 (setting [6]); with HT-29 (setting [7])) was over 30 µM each time.
`C=C(C)[C@@H]1CC[C@]2(CO)CC[C@]3(C)[C@H](CC[C@@H]4[C@@]5(C)CC[C@H](O)C(C)(C)[C@@H]5CC[C@]43C)[C@@H]12` [BETULIN]: the EC50 is over 30 µM with 8505C (setting [2]); 24.4 µM in the assay with MCF7 (setting [3]); 20.6 µM in the assay with A549 (setting [4]); 28.8 µM in assay [1] (setting [5]); 29.3 µM in the assay with A2780 (setting [6]); over 30 µM with HT-29 (setting [7]).
On to `C#CCOC(=O)C[C@]1(C)[C@H]2CC[C@@H]3[C@H]4[C@H]5OC[C@@]4(CCC5(C)C)CC[C@@]3(C)[C@]2(C)CC[C@H]1C(C)(C)C(=O)OCC#C`, for which the EC50 in the assay with 8505C (setting [2]) came to 18.7 µM; in the assay on MCF7 (setting [3]), 27.2 µM; in the assay on A549 (setting [4]), 21.1 µM; in assay [1] (setting [5]), 17.4 µM; in the assay with A2780 (setting [6]) it was 12.5 µM; in the assay with HT-29 (setting [7]) it was 15.7 µM.
`C=CCOC(=O)C[C@]1(C)[C@H]2CC[C@@H]3[C@H]4[C@H]5OC[C@@]4(CCC5(C)C)CC[C@@]3(C)[C@]2(C)CC[C@H]1C(C)(C)C(=O)OCC=C`: the EC50 is over 30 µM in the assay on 8505C (setting [2]); over 30 µM in the assay on MCF7 (setting [3]); over 30 µM with A549 (setting [4]); over 30 µM in assay [1] (setting [5]); 22.7 µM in the assay on A2780 (setting [6]); 29.2 µM in the assay with HT-29 (setting [7]).
Consider `CCCCOC(=O)C[C@]1(C)[C@H]2CC[C@@H]3[C@H]4[C@H]5OC[C@@]4(CCC5(C)C)CC[C@@]3(C)[C@]2(C)CC[C@H]1C(C)(C)C(=O)OCCCC`, for which the EC50 (in the assay with 8505C (setting [2]); in the assay on MCF7 (setting [3]); in the assay with A549 (setting [4]); in assay [1] (setting [5]); in the assay on A2780 (setting [6]); with HT-29 (setting [7])) was over 30 µM each time.
Turning to `CC1(C)CC[C@]23CC[C@]4(C)[C@H](CC[C@@H]5[C@@](C)(CC(=O)O)[C@H](C(C)(C)C(=O)O)CC[C@]54C)[C@H]2[C@H]1OC3`, the concentration giving a half-maximal response (EC50) result (in the assay with 8505C (8505c); in the assay on MCF7 (mcf7); in the assay with A549 (a549); in assay [1] (518a2); in the assay on A2780 (a2780); with HT-29 (ht-29)) was “ND(Insoluble)” each time.
For the compound `COC(=O)C[C@]1(C)[C@H]2CC[C@@H]3[C@H]4[C@H]5OC[C@@]4(CCC5(C)C)CC[C@@]3(C)[C@]2(C)CC[C@H]1C(C)(C)C(=O)OC`, the EC50 was 27.1 µM with 8505C (setting [2]); 29.4 µM in the assay with MCF7 (setting [3]); over 30 µM in the assay with A549 (setting [4]); 29.4 µM in assay [1] (setting [5]); 18.1 µM in the assay on A2780 (setting [6]); 17.5 µM in the assay on HT-29 (setting [7]).
For the compound `C=C(C)[C@@H]1CC[C@]2(C)[C@H](CC[C@@H]3[C@H]4[C@H]5OC[C@@]4(CCC5(C)C)CC[C@]32C)[C@@]1(C)CCC(=O)OCCCC`, the EC50 (in the assay with 8505C (setting [2]); with MCF7 (setting [3]); in the assay on A549 (setting [4]); in assay [1] (setting [5]); in the assay on A2780 (setting [6]); with HT-29 (setting [7])) was over 30 µM each time.
